Results taken from ChEMBL document CHEMBL3352465, “The SAR development of substituted purine derivatives as selective CB2 agonists for the treatment of chronic pain” (Bioorg Med Chem Lett, 2014).
Converted amounts (≈) assume the structure as drawn. The source made the active and inactive calls. The calls are words filed in the database; no cut-off is given here.

Tests used:
[1] = molecular target: T1, Cannabinoid receptor 2 (Homo sapiens, UniProt P34972); assay: Agonist activity at human CB2 receptor expressed in CHO cells by [35S]-GTPgammaS binding assay; type: functional, cell-based
[2] = molecular target: T1, Cannabinoid receptor 2; assay: Agonist activity at human CB2 receptor expressed in CHO cells by [35S]-GTPgammaS binding assay relative to control; type: functional, cell-based
[3] = molecular target: T2, Cannabinoid receptor 1 (Homo sapiens, UniProt P21554); assay: Agonist activity at human CB1 receptor expressed in Sf9 cells by [35S]-GTPgammaS binding assay; type: functional
[4] = molecular target: T2, Cannabinoid receptor 1; assay: Agonist activity at human CB1 receptor expressed in Sf9 cells by [35S]-GTPgammaS binding assay relative to control; type: functional
[5] = Drug metabolism in human liver microsomes at 2 uM after 0.5 hr by LC/MS/MS analysis; type: ADME; conditions: read-out: Drug metabolism
[6] = Drug metabolism in rat liver microsomes at 2 uM after 0.5 hr by LC/MS/MS analysis; type: ADME; conditions: read-out: Drug metabolism
[7] = Drug metabolism in dog liver microsomes at 2 uM after 0.5 hr by LC/MS/MS analysis; type: ADME, Canis lupus familiaris; conditions: read-out: Drug metabolism
[8] = organism: Rattus norvegicus; assay: Inhibition of GABA gated chloride channel in rat cortex at 10 uM by radioligand binding assay
In short: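 Radioligand binding to GABA-gated chloride channels from rat, run by an outside contract lab.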

[9] = Clearance in Sprague-Dawley rat at 1 mg/kg, iv; type: ADME, organism-based; set-up: dose 1 mg/kg, route intravenous; conditions: in vivo
[10] = Volume of distribution at steady state in Sprague-Dawley rat at 1 mg/kg, iv and 1 mg/kg, po; type: ADME, organism-based; conditions: in vivo, read-out: Vdss
In short: (§1)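 Plasma PK after intravenous and oral dosing at 1 mg/kg each route; male Sprague-Dawley rats and male Beagle dogs. Clearance and steady-state volume from the iv leg, half-life and bioavailability from the po leg.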

[11] = Half life in Sprague-Dawley rat at 1 mg/kg, po; type: ADME, organism-based; set-up: dose 1 mg/kg, route oral; conditions: in vivo; in short: as §1
[12] = AUC in Sprague-Dawley rat at 1 mg/kg, iv and 1 mg/kg, po; type: ADME, organism-based; conditions: plasma; in short: as §1
[13] = Cmax in Sprague-Dawley rat at 1 mg/kg, iv and 1 mg/kg, po; type: ADME, organism-based; conditions: in vivo; in short: as §1
[14] = Oral bioavailability in Sprague-Dawley rat at 1 mg/kg; type: ADME, organism-based; conditions: in vivo; in short: as §1
[15] = Clearance in Beagle dog at 1 mg/kg, iv; type: ADME, organism-based, Canis lupus familiaris; set-up: dose 1 mg/kg, route intravenous; conditions: in vivo
[16] = Volume of distribution at steady state in Beagle dog at 1 mg/kg, iv and 1 mg/kg, po; type: ADME, organism-based, Canis lupus familiaris; conditions: in vivo, read-out: Vdss; in short: as §1
[17] = Half life in Beagle dog at 1 mg/kg, po; type: ADME, organism-based, Canis lupus familiaris; set-up: dose 1 mg/kg, route oral; conditions: in vivo; in short: as §1
[18] = AUC in Beagle dog at 1 mg/kg, iv and 1 mg/kg, po; type: ADME, organism-based, Canis lupus familiaris; conditions: plasma; in short: as §1
[19] = Cmax in Beagle dog at 1 mg/kg, iv and 1 mg/kg, po; type: ADME, organism-based, Canis lupus familiaris; conditions: in vivo; in short: as §1
[20] = Oral bioavailability in Beagle dog at 1 mg/kg; type: ADME, organism-based, Canis lupus familiaris; conditions: in vivo; in short: as §1
[21] = tested on: MDCK; assay: Permeability across MDCK cells expressing human P-gp; type: ADME, cell-based, Canis lupus familiaris; conditions: dog
In short: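 Bi-directional permeability was measured across an MDCK line expressing human P-gp to test whether the compound is a P-gp substrate.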

[22] = molecular target: Cytochrome P450 3A4 (Homo sapiens, UniProt P08684); assay: Effect on CYP3A4 (unknown origin) up to 10 uM; type: ADME
[23] = molecular target: T3, Cytochrome P450 1A2 (Homo sapiens, UniProt P05177); assay: Effect on CYP1A2 (unknown origin) up to 10 uM; type: ADME
T3 sequence (P05177 whole entry): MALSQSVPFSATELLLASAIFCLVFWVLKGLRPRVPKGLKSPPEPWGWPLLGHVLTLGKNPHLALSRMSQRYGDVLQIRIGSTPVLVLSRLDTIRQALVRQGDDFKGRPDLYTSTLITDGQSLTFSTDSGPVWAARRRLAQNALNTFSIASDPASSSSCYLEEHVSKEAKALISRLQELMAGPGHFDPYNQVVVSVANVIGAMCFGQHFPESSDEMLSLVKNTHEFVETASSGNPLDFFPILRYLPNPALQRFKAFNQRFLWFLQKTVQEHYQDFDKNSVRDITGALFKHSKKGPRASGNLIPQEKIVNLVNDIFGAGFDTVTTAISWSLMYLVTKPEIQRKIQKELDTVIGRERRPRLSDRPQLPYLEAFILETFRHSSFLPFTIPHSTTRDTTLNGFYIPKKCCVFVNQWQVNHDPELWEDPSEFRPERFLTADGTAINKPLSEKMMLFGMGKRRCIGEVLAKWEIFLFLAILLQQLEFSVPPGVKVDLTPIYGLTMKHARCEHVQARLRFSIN

[24] = molecular target: Cytochrome P450 2D6 (Homo sapiens, UniProt P10635); assay: Effect on CYP2D6 (unknown origin) up to 10 uM; type: ADME
[25] = molecular target: Cytochrome P450 2C9 (Homo sapiens, UniProt P11712); assay: Effect on CYP2C9 (unknown origin) up to 10 uM; type: ADME
[26] = molecular target: CYP3A4 (Homo sapiens, UniProt P08684); assay: Drug metabolism assessed as human CYP3A4-mediated oxidative compound turnover; type: ADME; conditions: recombinant enzyme, read-out: Drug metabolism
In short: (§2)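 Oxidative turnover was assessed with recombinant human P450 enzymes to identify which isoforms contribute to metabolite formation.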

[27] = molecular target: CYP2C9 (Homo sapiens, UniProt P11712); assay: Drug metabolism assessed as human CYP2C9-mediated compound turnover; type: ADME; conditions: recombinant enzyme, read-out: Drug metabolism; in short: as §2
[28] = molecular target: T4, CYP1A2 (Homo sapiens, UniProt P05177); assay: Drug metabolism assessed as human CYP1A2-mediated compound turnover; type: ADME; conditions: recombinant enzyme, read-out: Drug metabolism; in short: as §2
T4 sequence (P05177 whole entry): T3 sequence (P05177 whole entry)

[29] = Drug excretion in rat urine assessed as phase 2 glucuronide metabolite; type: ADME
[30] = Drug excretion in rat bile assessed as phase 2 glucuronide metabolite; type: ADME
[31] = Drug excretion in rat urine assessed as sulfate metabolite; type: ADME
[32] = Drug excretion in rat bile assessed as sulfate metabolite; type: ADME
[33] = tested on: Rattus norvegicus; assay: Analgesic activity in monoiodoacetic acid-induced joint pain rat model assessed as inhibition of differential weight bearing capacity at 1 mg/kg, po administered 20 days post MIA challenge relative to vehicle treated control; type: functional, organism-based; set-up: dose 1 mg/kg
In short: (§3)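 Rats got 0.3 mg MIA intra-articular into the right knee and saline into the left on day 0. On day 20 they were randomized and dosed po with vehicle (1% CMC in water with 0.25% Tween 80), agonist 1 mg/kg, SR-144528 3 mg/kg, or antagonist given 30 min before agonist. Incapacitance (differential hind-limb weight bearing) was read 2 h after agonist; n = 6/group; Dunnett's test versus vehicle.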

[34] = tested on: Rattus norvegicus; assay: Analgesic activity in monoiodoacetic acid-induced joint pain rat model assessed as inhibition of differential weight bearing capacity at 1 mg/kg, po administered 20 days post MIA challenge co-administered with 3 mg/kg SR-144528 relative to vehicle treated control; type: functional, organism-based; in short: as §3
[35] = tested on: Rattus norvegicus; assay: Analgesic activity in monoiodoacetic acid-induced joint pain rat model assessed as inhibition of differential weight bearing capacity compound administered orally post MIA challenge measured 2 hrs after compound dose on day 12 post MIA challenge relative to vehicle treated control; type: functional; conditions: po
In short: (§4)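 MIA knee-joint pain in rats; oral doses of 0.1, 0.3 and 1 mg/kg, with diclofenac 5 mg/kg po as comparator. Differential hind-limb weight bearing was measured by incapacitance tester on day 12 post MIA, 2 h after dosing; n = 5/group; Student's t-test versus vehicle. ED50 was derived from the dose response.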

[36] = tested on: Rattus norvegicus; assay: Analgesic activity in monoiodoacetic acid-induced joint pain rat model assessed as inhibition of differential weight bearing capacity at 1 mg/kg, po bid for 5 days starting 20 days post MIA challenge relative to vehicle treated control; type: functional, organism-based; set-up: dose 1 mg/kg
In short: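 MIA knee-joint pain model in rats; repeat oral dosing at 1.0 mg/kg bid for 5 days. Incapacitance efficacy was compared between day 1 and day 5, and plasma exposures were monitored over the period.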

[37] = tested on: Rattus norvegicus; assay: Toxicity in rat assessed as hypothermia up to 30 mg/kg, po; type: organism-based; set-up: dose 30 mg/kg, route oral; conditions: in vivo
In short: (§5)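 Rats were dosed orally up to 30 mg/kg and checked for hypothermia and for rotorod performance. CP-55,940 0.5 mg/kg ip served as positive control.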

[38] = tested on: Rattus norvegicus; assay: Toxicity in rat assessed as behavioral impairment up to 30 mg/kg, po by rotorod test; type: organism-based; set-up: dose 30 mg/kg, route oral; conditions: in vivo; in short: as §5
[39] = Lipophilicity, log P of the compound; type: physicochemical; conditions: octanol/water
[40] = Aqueous solubility of the compound at pH 6.5; type: physicochemical
In short: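 Aqueous solubility measured at pH 6.5.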

[41] = Dissociation constant, pKa of the compound; type: physicochemical
[42] = tested on: Rattus norvegicus; assay: Analgesic activity in monoiodoacetic acid-induced joint pain rat model assessed as inhibition of differential weight bearing capacity at 5 mg/kg, po measured 2 hrs after compound dose on day 12 post MIA challenge relative to vehicle treated control; type: functional, organism-based; set-up: dose 5 mg/kg; in short: as §4

T1 sequence (P34972 whole entry): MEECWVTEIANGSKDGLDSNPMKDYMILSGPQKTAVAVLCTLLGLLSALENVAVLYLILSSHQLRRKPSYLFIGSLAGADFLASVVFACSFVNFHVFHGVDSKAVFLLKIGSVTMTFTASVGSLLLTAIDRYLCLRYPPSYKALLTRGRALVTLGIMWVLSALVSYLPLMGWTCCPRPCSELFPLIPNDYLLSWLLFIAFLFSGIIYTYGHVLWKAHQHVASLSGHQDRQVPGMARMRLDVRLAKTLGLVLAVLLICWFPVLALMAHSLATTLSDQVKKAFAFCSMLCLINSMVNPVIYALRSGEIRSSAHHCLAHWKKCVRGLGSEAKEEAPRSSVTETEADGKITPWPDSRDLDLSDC
T2 sequence (P21554 whole entry): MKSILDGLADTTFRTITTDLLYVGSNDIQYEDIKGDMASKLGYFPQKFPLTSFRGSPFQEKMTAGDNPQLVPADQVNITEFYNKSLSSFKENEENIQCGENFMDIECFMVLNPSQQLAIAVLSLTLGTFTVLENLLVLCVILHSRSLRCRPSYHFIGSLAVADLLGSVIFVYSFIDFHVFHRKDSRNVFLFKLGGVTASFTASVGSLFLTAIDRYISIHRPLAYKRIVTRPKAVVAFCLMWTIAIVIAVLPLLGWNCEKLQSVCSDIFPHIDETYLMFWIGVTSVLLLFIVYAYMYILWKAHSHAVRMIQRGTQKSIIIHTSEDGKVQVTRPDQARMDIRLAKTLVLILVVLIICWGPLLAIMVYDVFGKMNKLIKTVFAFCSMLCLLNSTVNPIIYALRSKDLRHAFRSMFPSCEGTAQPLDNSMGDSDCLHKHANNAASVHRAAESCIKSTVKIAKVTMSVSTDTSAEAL
Sequence of Cytochrome P450 2D6 (P10635 whole entry): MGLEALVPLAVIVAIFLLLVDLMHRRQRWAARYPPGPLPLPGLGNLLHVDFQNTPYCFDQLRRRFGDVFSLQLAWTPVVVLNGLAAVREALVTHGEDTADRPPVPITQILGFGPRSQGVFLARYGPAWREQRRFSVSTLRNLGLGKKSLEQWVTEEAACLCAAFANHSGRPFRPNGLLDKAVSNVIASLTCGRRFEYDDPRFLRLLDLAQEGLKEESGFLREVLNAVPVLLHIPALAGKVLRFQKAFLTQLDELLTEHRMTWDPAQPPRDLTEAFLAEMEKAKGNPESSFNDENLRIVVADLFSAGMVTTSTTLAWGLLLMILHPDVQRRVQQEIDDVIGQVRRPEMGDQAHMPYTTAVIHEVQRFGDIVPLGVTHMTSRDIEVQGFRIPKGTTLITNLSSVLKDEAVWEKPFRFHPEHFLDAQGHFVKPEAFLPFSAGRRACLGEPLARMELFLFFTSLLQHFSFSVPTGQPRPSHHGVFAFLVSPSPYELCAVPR
Sequence of CYP2C9 (P11712 whole entry): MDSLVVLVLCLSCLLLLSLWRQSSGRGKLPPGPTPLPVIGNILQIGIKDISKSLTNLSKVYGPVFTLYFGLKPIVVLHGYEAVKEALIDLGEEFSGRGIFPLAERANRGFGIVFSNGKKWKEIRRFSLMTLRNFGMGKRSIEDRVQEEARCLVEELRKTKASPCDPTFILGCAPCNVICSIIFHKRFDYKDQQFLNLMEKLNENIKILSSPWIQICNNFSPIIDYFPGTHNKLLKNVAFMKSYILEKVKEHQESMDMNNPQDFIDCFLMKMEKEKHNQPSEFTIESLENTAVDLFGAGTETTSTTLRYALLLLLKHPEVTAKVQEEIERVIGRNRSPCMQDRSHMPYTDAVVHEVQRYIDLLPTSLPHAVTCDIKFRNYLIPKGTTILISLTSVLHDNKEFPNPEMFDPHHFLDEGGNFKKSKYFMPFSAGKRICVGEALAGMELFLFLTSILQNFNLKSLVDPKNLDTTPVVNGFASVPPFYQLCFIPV
Sequence of Cytochrome P450 2C9 (P11712 whole entry): as above
Sequence of Cytochrome P450 3A4 (P08684 whole entry): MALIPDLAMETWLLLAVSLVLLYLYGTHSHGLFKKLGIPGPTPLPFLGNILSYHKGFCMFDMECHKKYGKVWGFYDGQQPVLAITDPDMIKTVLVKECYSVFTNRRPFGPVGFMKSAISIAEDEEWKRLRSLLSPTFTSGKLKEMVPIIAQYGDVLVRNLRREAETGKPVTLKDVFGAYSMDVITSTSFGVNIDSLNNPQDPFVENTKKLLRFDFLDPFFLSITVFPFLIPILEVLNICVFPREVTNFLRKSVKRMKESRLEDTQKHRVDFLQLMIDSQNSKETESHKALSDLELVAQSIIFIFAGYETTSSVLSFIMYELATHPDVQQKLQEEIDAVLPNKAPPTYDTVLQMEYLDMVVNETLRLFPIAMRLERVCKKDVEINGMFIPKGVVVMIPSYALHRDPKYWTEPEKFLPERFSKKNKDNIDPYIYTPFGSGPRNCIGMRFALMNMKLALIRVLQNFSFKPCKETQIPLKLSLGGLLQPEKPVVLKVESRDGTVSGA
Sequence of CYP3A4 (P08684 whole entry, canonical isoform): as the sequence (P08684 whole entry) above

Cc1nc(N2CCN(C)CC2)c2nc(-c3ccccc3Cl)n(C(C)(C)CO)c2n1
EC50 [1]: 12.5 nM | Efficacy [2]: 72.6% | EC50 [3]: 5000 nM | Efficacy [4]: 43.2% | metabolised at 0.5 h, 2 µM [5]: 43% | metabolised at 0.5 h, 2 µM [6]: 93% | metabolised at 0.5 h, 2 µM [7]: 90% | inhibition [8]: 20%

Cc1nc(N2CCN(C)CC2)c2nc(-c3ccccc3Cl)n([C@H](C)CO)c2n1
EC50 [1]: 22.4 nM | Efficacy [2]: 81.8% | EC50 [3]: > 100000 nM | metabolised at 0.5 h, 2 µM [5]: 22% | metabolised at 0.5 h, 2 µM [6]: 50% | metabolised at 0.5 h, 2 µM [7]: 42% | inhibition [8]: 20% | clearance [9]: 32 mL/min/kg | Vd [10]: 6 L/kg | half-life [11]: 2.3 h | AUC [12]: 514 ng·h/mL | Cmax [13]: 87 ng/mL | bioavailability [14]: 38% | clearance [15]: 38 mL/min/kg | Vd [16]: 4 L/kg | half-life [17]: 1.7 h | AUC [18]: 437 ng·h/mL | Cmax [19]: 43 ng/mL | bioavailability [20]: 23% | permeability [21]: impermeable | Activity [22]: Not Active | Activity [23]: Not Active | Activity [24]: Not Active | Activity [25]: Not Active | metabolised [26]: 80% | metabolised [27]: 80% | metabolised [28]: 80% | Drug excretion [29]: metabolite_detected | Drug excretion [30]: metabolite_detected | Drug excretion [31]: metabolite_detected | Drug excretion [32]: metabolite_detected | inhibition [33]: Active | inhibition [34]: inactive | ED50 [35]: 0.16 mg/kg | inhibition [36]: Active | Activity [37]: Toxic | Activity [38]: Toxic | logP [39]: 3.1 | solubility [40]: 1800 µg/mL (≈ 4.49 mM) | pKa [41]: 7.5 | inhibition [42]: Active

CCN1CCN(c2nc(C)nc3c2nc(-c2ccccc2Cl)n3C(COC)COC)CC1
EC50 [1]: 5 nM | Efficacy [2]: 69.3% | EC50 [3]: > 100000 nM | metabolised at 0.5 h, 2 µM [5]: 35% | metabolised at 0.5 h, 2 µM [6]: 58% | metabolised at 0.5 h, 2 µM [7]: 66% | inhibition [8]: < 10%

Cc1nc(N2CCN(C)CC2)c2nc(-c3ccccc3Cl)n([C@@H](C)CO)c2n1
EC50 [1]: 12.5 nM | Efficacy [2]: 96.5% | EC50 [3]: > 100000 nM | metabolised at 0.5 h, 2 µM [5]: 11% | metabolised at 0.5 h, 2 µM [6]: 79% | metabolised at 0.5 h, 2 µM [7]: 60%
